# Bioassay records (PubChem)
# TCR-CD3 inh – blocks the human TCR-CD3 interaction | TAMRA-labeled TCR probe fluorescence, biochemical | inhibition, % at 9.4 µM | 0.37% of 360,000 active; in the data active means inhibition above about 19%;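 further: recombinant mutant TCR 2C K166C tagged with TAMRA read by polarization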
# PRMT1 FP inh – PRMT1 (human) inhibition, primary screen; Q99873; recombinant PRMT1, activity-based probe fluorescence polarization; inhibition, % at 2.79 µM; 1.3% of 370,000 active; AID 652257;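 active means inhibition above about 21% made by adding two undisclosed values, limit read from the data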
# ABHD4 inh – inhibits mouse alpha/beta hydrolase domain 4 | inhibition, % at 8.92 µM | purified mABHD4, FP-Rh probe fluorescence polarization | Q8VD66 | AID 720543 | 0.54% of 370,000 active;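 active means inhibition exceeding the mean over every tested compound plus 3 SD, cut at about 30% in these data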
#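 Assay system: mouse ABHD4 enzyme, wild type / Also added: fluorescent activity-based probe FP-Rh / Doses: single nominal dose of 8.92 µM, 0.89% DMSO final / Timing: 45 min compound pre-incubation plus 60 min probe step, 25 °C / Signal: FP readout, ex 525 nm / em 598 nm / Control set: S159A mutant/DMSO as 100%, compound-well median as 0%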
# SIAE primary – inhibitors of human sialic acid acetylesterase SIAE | SIAE FP-Rh probe binding, fluorescence polarization | inhibition, % at 9.66 µM | 0.69% of 370,000 active | AID 1053197;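 active means inhibition above a cutoff: mean of compounds within the control limits plus 3 SD of those, cut at about 17% in these data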
# rCAG RNA binder – r(CAG) repeat RNA binding; TO-PRO-1 dye displacement fluorescence; 1.3% of 370,000 active; AID 651821; inhibition, % at 3 µM;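 active means inhibition above the plate cutoff, the mean of all test compounds on that plate plus 3 SD, cut at about 35% in these data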;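 further: higher means more dye released from RNA so lower well fluorescence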
# ABHD4 confirm – ABHD4 (mouse) inhibition, FP confirmation. shares compounds with ABHD4 inh. purified mABHD4, FP-Rh probe fluorescence polarization. inhibition, % at 8.92 µM. 55% of 1,800 active. AID 720658;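 active means mean inhibition across replicates above the hit cutoff set in the primary screen, cut at about 30% in these data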
# Hits are given with their value; 0 = inactive; - = no result shown. This is a sample that favours compounds with a hit; in the whole collection about 3.3% have one here.
SMILES,TCR-CD3 inh,PRMT1 FP inh,ABHD4 inh,SIAE primary,rCAG RNA binder,ABHD4 confirm
C/C(=N\Nc1nc2ccccc2[nH]1)c1ccc(Cl)s1,0,0,31,0,0,0
N=c1n(CCN2CCCCC2)c2ccccc2n1CC(=O)c1cccs1,0,0,42.8,0,0,0
O=C(CN(Cc1ccccc1)S(=O)(=O)c1ccccc1)N/N=C/c1ccccc1C(=O)O,0,0,0,0,0,-
CCOC(=O)C1CCN(C2=C(NS(=O)(=O)c3ccc(Br)cc3)C(=O)c3ccccc3C2=O)CC1,0,0,45,19,0,63
Cc1ccc(CNC2CCC23CCC(c2ccccc2)CC3)o1 (stereo unspecified),-,0,0,0,-,-
CCCCNc1c(-c2ccc(-c3cccc(Cl)c3)cc2)nc2ccccn12,0,0,40,0,0,32
Cc1ccc(OCCOc2ccc(Cl)cc2Cl)c(Br)n1,-,0,0,0,-,-
COCCCNC(=O)C[C@H]1C[C@@]2(C(=O)OC)C(=C[C@H](C(C)C)O[C@@H]2C2CC2)N(CCc2ccc(OC)c(OC)c2)C1=O,-,0,0,0,0,-
Cc1ccc(Nc2nc(NCCO)c3ccccc3n2)cc1C,0,0,35,0,0,78
O=C1CC(Nc2ccc(N3CCOCC3)cc2)C(=O)N1c1ccccc1F (stereo unspecified),0,0,49.9,0,0,0
Cc1[nH]c(N=Nc2ccccc2)nc1N=Nc1ccccc1,0,0,45,0,0,62
CC(=O)N=c1sc2nc3ccccc3nc2n1N(C(C)=O)C(C)=O,0,0,35,0,0,0
COc1cccc(OC)c1C(=O)Nc1ccc(N2CCCC2)cc1,0,0,33,0,0,38
COc1ccc2[nH]cc(C(C)c3c[nH]c4ccccc34)c2c1 (stereo unspecified),-,0,0,0,0,-
CN(C)c1ccc(C=c2c3cc([N+](=O)[O-])ccc3n3c2cc(-c2ccccc2)[n+]3C)cc1,57,0,78,0,0,0
NC(=S)n1[nH]c(-c2ccc([N+](=O)[O-])cc2)c(N=Nc2cccc([N+](=O)[O-])c2)c1=O,0,0,30,0,0,54
Fc1cc(F)c(CSc2nnc(-c3cccnc3)n2Cc2ccccc2)cc1F,-,0,0,0,0,-
CCCCCCCCCCCCCCCC[N+](C)(C)CC,0,0,47,0,0,60
O=C(NCCCN1CCOCC1)c1nn(-c2ccccc2)c(=O)c2ccccc12,0,0,0,0,0,-
O=C(CSc1n[nH]c(-c2ccccc2)n1)c1ccc(O)c(O)c1,0,0,34,0,0,0
N#Cc1c(N)nc2c3c(sc(=N)c2c1N)NC(=O)CC3c1ccccc1 (stereo unspecified),0,0,31,0,0,0
C[C@H]1c2cccc(O)c2C(O)=C2C(=O)C3(O)C(O)=C(C(N)=O)C(=O)[C@@H](N(C)C)[C@@H]3[C@@H](O)[C@@H]21 (stereo partly specified),0,0,43.4,0,0,0
CN(C)c1ccc(NC(=O)c2sc(SCC(=O)Nc3ccc(Br)cc3)nc2N)cc1,0,0,0,0,0,-
CN(C)c1ccc(O)c2c1CC1CC3C(N(C)C)C(=O)C(C(N)=O)=C(O)[C@@]3(O)C(=O)C1=C2O (stereo partly specified),0,0,59.8,0,0,0
CCCn1c(NC(=O)c2ccccc2)nc(Cc2ccccc2)c1-c1ccc(OC)cc1,-,0,0,0,0,-
SMILES,TCR-CD3 inh,PRMT1 FP inh,ABHD4 inh,SIAE primary,rCAG RNA binder,ABHD4 confirm
CCOC(=O)C1CCN(C(=O)C(C)(C)NC(=O)Nc2ccc3c(c2)CCC3)CC1,-,0,0,0,-,-
Cc1ccc(-n2c(SCC(=O)Nc3ccc(OCc4ccccc4)cc3)nnc2-c2cnccn2)cc1,-,0,0,0,0,-
OC(c1ccccc1)(c1ccccc1)C1CCN(CCCNc2ccc(Cl)cc2Cl)CC1,-,0,0,0,0,-
O=C(O)[C@H]1CCCC[C@H]1C(=O)Nc1ccc(Nc2ccccc2)cc1,0,0,42,0,0,0
Cc1oc2c(O)c(O)ccc2c(=O)c1-c1ccc(Cl)cc1,0,0,41,0,0,0
N#C/C(=C(/O)c1ccc(-c2cccc([N+](=O)[O-])c2)o1)c1nc2ccccc2s1,0,0,31.2,0,0,56.0
